Assays:
[1] = melting temperature; fluorescence melt of hairpins on a sequencing array, two-state fit, raised by 9.35 °C to match UV melts; conditions: sodium 0.088 M
Method in brief: (§1)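 Melting temperature and folding enthalpy were obtained by bootstrapped two-state fitting. Fits used Cy3 fluorescence of library hairpins with annealed Cy3 and quencher oligos on a sequenced MiSeq flow cell, imaged in 50 mM Na-HEPES pH 8.0, 25 mM NaCl in 2.5 °C steps up to 60 °C and normalised to pre-quench Cy3 and control constructs. Four replicates were combined by inverse-variance weighting, and fitted temperatures were raised by 9.35 °C to match UV melts.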

[2] = folding enthalpy; higher = less favourable; fluorescence melt of hairpins on a sequencing array, two-state fit; conditions: sodium 0.088 M
Method in brief: as §1

| Sequence | Tm [1] [°C] | folding enthalpy [2] [kcal/mol] |
| --- | --- | --- |
| GGAGTGGGAAACCACTCC (((((((....))))))) | 68.2 | -38.6 |
| GGAGTTGGAAACAGTTCC (((..((....))..))) | 35 | -13.4 |
| GGATAAACGAAAGTTTCC (((..(((....)))))) | 27.7 | -17.1 |
| GGATAACGAAAGTTCTCC (((.(((....))).))) | 41.3 | -32.7 |
| GGATACACGAAAGTGTCC (((..(((....)))))) | 35.9 | -12 |
| GGATACCCGAAAGGGTCC (((..(((....)))))) | 31.9 | -10.4 |
| GGATACCGAAAGGTCTCC (((.(((....))).))) | 47.6 | -25.3 |
| GGATACGAAAGTAGATCC ((((((....)))..))) | 34.7 | -17.9 |
| GGATACGAAAGTAGCTCC ((((((....)))..))) | 37.1 | -12.7 |
| GGATACGAAAGTATTCC ((((((....))).))) | 42.9 | -22.8 |
| GGATAGCGAAAGCTGTCC (((.(((....))).))) | 59.3 | -42.1 |
| GGATAGGAAACTATCC ((((((....)))))) | 51.4 | -30.5 |
| GGATAGGCGAAAGCCTCC (((..(((....)))))) | 36.6 | -10.2 |
| GGATAGGGAAACCTATCC (((((((....))))))) | 56.8 | -47.9 |
| GGATATACGAAAGTATCC (((..(((....)))))) | 36 | -16.9 |
| GGATATGCGAAAGCATCC (((..(((....)))))) | 36.5 | -12.2 |
| GGATATGGAAACGTATCC (((((.(....).))))) | 43.4 | -35.5 |
| GGATCAGAAATGATCC ((((((....)))))) | 55.3 | -36 |
| GGATCAGGAAACTGATTC (.(((((....))))).) | 44.4 | -31.1 |
| GGATCCCGAAAGGGGTCC (((.(((....))).))) | 65.8 | -39.3 |
| GGATCCGAAAGGACTCC ((((((....))).))) | 47.4 | -23.9 |
| GGATCCGGAAACGGACCC ((.((((....)))).)) | 50.4 | -21.2 |
| GGATCGCGAAAGCGTTCC (((.(((....))).))) | 57.8 | -27.7 |

| Sequence | Tm [1] [°C] | folding enthalpy [2] [kcal/mol] |
| --- | --- | --- |
| GGATCGGGAAACCGGTCC (((.(((....))).))) | 56.1 | -50.4 |
| GGATCTGAAAAGATCC ((((((....)))))) | 58.3 | -37 |
| GGATCTGGAAACAGGTCC (((.(((....))).))) | 50.6 | -31.5 |
| GGATGAGGAAACTCGTTC (.(.(((....))).).) | 28.3 | -15.8 |
| GGATGAGGAAACTTATCC ((((.((....)).)))) | 38.6 | -33.4 |
| GGATGCCGAAAGGCTTCC (((.(((....))).))) | 60.3 | -28.6 |
| GGATGCGAAAGCAATTCC ((((((....)))..))) | 36.7 | -16.1 |
| GGATGCGAAAGCAGCTCC ((((((....)))..))) | 47.5 | -11.3 |
| GGATGCGAAAGCAGGTCC ((((((....)))..))) | 37.7 | -11.8 |
| GGATGCGAAAGCATGTCC ((((((....)))..))) | 35.9 | -11.7 |
| GGATGCGAAAGCATTTCC ((((((....)))..))) | 38.8 | -11.1 |
| GGATGCGGAAACGTATCC ((((.((....)).)))) | 52.6 | -46.7 |
| GGATGGACGAAAGTCTCC (((..(((....)))))) | 32.5 | -13.6 |
| GGATGGCGAAAGCCCTCC (((.(((....))).))) | 49.2 | -31.2 |
| GGATGGCGAAAGCCTTCC (((.(((....))).))) | 56.6 | -24.3 |
| GGATGGGGAAACCCGTCC (((.(((....))).))) | 54.2 | -48.4 |
| GGATGTCGAAAGACTCC (((.(((....)))))) | 51.8 | -25.3 |
| GGATGTCGAAAGACTTCC (((.(((....))).))) | 51.5 | -39.6 |
| GGATGTGGAAACATGTCC (((..((....))..))) | 40 | -20.9 |
| GGATTAGAAATAATCC ((((((....)))))) | 42.8 | -29.3 |
| GGATTCCGAAAGGACTCC (((.(((....))).))) | 47 | -38.8 |
| GGATTCGAAAGAAGCTCC ((((((....)))..))) | 32.8 | -14.2 |
| GGATTCGGAAACGGATCC ((((.((....)).)))) | 53 | -39.2 |

| Sequence | Tm [1] [°C] | folding enthalpy [2] [kcal/mol] |
| --- | --- | --- |
| GGATTGCCGAAAGGCTCC (((..(((....)))))) | 37.6 | -8.38 |
| GGATTGCGAAAGCATCC (((.(((....)))))) | 50.8 | -20.8 |
| GGATTGGCGAAAGCCTCC (((..(((....)))))) | 35.3 | -10.5 |
| GGATTGGGAAACCAATCC (((((((....))))))) | 60.2 | -48.6 |
| GGATTTCCGAAAGGATCC (((..(((....)))))) | 34.2 | -17.6 |
| GGATTTCGAAAGAACTCC (((.(((....))).))) | 38 | -29.4 |
| GGCAAACGAAAGTTGGCC (((.(((....))).))) | 60.2 | -43.9 |
| GGCAAAGGAAACCTTGCC (((((.(....).))))) | 49.3 | -31.5 |
| GGCAAAGGAAACTTTGTC (.(((((....))))).) | 46.5 | -29.1 |
| GGCAACGAAAGTTCTGCC ((((((....)))..))) | 40.4 | -27.3 |
| GGCAACGAAAGTTGTGCC ((((((....)))..))) | 51.2 | -13.5 |
| GGCAACGAAAGTTTAGCC ((((((....)))..))) | 43.5 | -29.1 |
| GGCAACGCGAAAGCGGCC (((..(((....)))))) | 59.7 | -19.8 |
| GGCAAGCCGAAAGGCGCC (((..(((....)))))) | 59.8 | -14.4 |
| GGCAAGGGAAACCTTGTC (.(((((....))))).) | 50.6 | -31.7 |
| GGCAATCGAAAGATGCC (((.(((....)))))) | 56.5 | -40.3 |
| GGCACACGAAAGTGAGCC (((.(((....))).))) | 63.5 | -38.1 |
| GGCACAGGAAACTATGCC ((((.((....)).)))) | 41.7 | -29.2 |
| GGCACAGGAAACTGTGTC (.(((((....))))).) | 54 | -32.2 |
| GGCACCGAAAGGTAGGCC ((((((....)))..))) | 52.7 | -29.7 |
| GGCACCGAAAGGTCGCC ((((((....))).))) | 59.4 | -35.6 |
| GGCACCGGAAACAGCGCC (((.(.(....).).))) | 34.5 | -22.1 |
